Results from different studies.
Compare with care: the assays were run in different laboratories.
Target: Vascular endothelial growth factor receptor 1 (FLT1, Homo sapiens, UniProt P17948)

Cc1ncc(C)n2nc(/C=C/c3nc(N4CCCC4)cc(N4CCOCC4)n3)nc12 — inhibition (enzyme activity; inhibitor; 10 µM): -6%
O=c1[nH]c2ccccc2n1C1CCN(Cc2ccc(-c3[nH]c4cc5ncnc5cc4nc3-c3ccccc3)cc2)CC1 — remaining signal (cell-free assay; 0.5 µM): 92.2%
Cn1cc(-c2cccc(N3CCc4c(sc5c4CC(C)(C)C5)C3=O)c2CO)cc(Nc2ccncn2)c1=O — inhibition (enzyme activity; inhibitor; 1 µM): 2%
O=C(Nc1cccnn1)N1CCN([C@@H]2CCOc3cc(C(F)(F)F)ccc32)CC1 — inhibition (enzyme activity; inhibitor; 20 µM): 2%
COCc1c(-c2cc3cc(C)cc(OC)c3s2)c2c(N)ncnn2c1CN1CCNC(=O)C1 — inhibition (cell-free assay; competition with immobilised ligand; 1 µM): 91.7%
Cn1cncc1[C@](O)(COc1ccc(C#N)cc1-c1ccc(OC(F)(F)F)cc1)c1ccc(C#N)cc1 — remaining binding (cell-free assay; competition with immobilised ligand; 1 µM): 98%
Cn1cc(-c2cc(F)cc(N3CCn4c(cc5c4CCCC5)C3=O)c2CO)cc(Nc2ccc(N3CCN(C4COC4)CC3)cn2)c1=O — inhibition (enzyme activity; inhibitor; 0.1 µM): 5%
C#Cc1n[nH]c2c(-c3cn([C@@H](C)c4ccccn4)c(=O)[nH]c3=O)cc(F)cc12 — inhibition (enzyme activity; inhibitor; 0.1 µM): 2%
Nc1ncc(-c2nc(N3CCOCC3)nc(N3CCOCC3)n2)c(C(F)F)n1 — remaining binding (cell-free assay; competition with immobilised ligand; 10 µM): 91%
C#Cc1n[nH]c2c(-c3cn([C@@H](C)c4ccccc4)c(=O)[nH]c3=O)cc(F)cc12 — inhibition (enzyme activity; inhibitor; 0.1 µM): 1.9%
CC(C)(C)c1cc(C=C(C#N)C#N)cc(Br)c1O — remaining activity (enzyme activity; inhibitor; 0.5 µM): 92.5%
COc1ncccc1-c1cnn2ccc(N3CCN(C(=O)OC(C)C)CC3)nc12 — remaining binding (binding; competition with immobilised ligand; 1 µM): 100%
